From ChEMBL document CHEMBL1138512, “A class of 2,4-bisanilinopyrimidine Aurora A inhibitors with unusually high selectivity against Aurora B” (J Med Chem, 2009) come the findings set out here.

One assay concerns the target T1, Aurora kinase A (Homo sapiens, UniProt O14965).
T1 sequence (O14965 whole entry): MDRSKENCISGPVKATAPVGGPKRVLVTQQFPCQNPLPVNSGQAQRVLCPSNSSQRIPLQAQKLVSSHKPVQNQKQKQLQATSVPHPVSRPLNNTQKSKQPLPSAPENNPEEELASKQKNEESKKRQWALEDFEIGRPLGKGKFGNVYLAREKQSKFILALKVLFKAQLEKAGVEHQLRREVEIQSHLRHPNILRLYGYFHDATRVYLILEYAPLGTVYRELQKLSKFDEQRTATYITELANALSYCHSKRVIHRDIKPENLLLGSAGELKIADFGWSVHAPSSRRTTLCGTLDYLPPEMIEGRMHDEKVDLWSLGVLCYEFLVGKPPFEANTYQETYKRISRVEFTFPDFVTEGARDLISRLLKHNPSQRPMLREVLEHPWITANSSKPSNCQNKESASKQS
In words: Inhibition of N-terminal flag-tagged Aurora A expressed in Escherichia coli BL21-DE3 by ELISA. On the technique in general: An ELISA detects its analyte on a solid surface through an enzyme-linked reagent.

In another assay the test system is HT-29. Nature of the assay: Antiproliferative activity against human HT-29 cells after 4 days by celltiter assay. In kind it is functional, cell-based. As to conditions: HT-29, 96 h.
For a further assay, the system named is HCT-116. Nature of the assay: Antiproliferative activity against human HCT116 cells after 4 days by celltiter assay. In kind it is functional, cell-based. The following applies: HCT-116, 96 h.
Assay [1] has as its target T2, Aurora kinase B (Homo sapiens, UniProt Q96GD4). In words: Inhibition of Aurora B in human HT29 cells assessed as complete loss of phospho-histone H3 staining by immunofluorescence assay. The format is cell-based, HT-29. The procedure, abridged: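 Immunofluorescence for phospho-S10 histone H3 in HCT116 or HT29 cells, scored visually. Value taken as the lowest inhibitor concentration giving complete loss of staining, so it lies above the IC50. Units µM.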

For assay [2], the target named is T2, Aurora kinase B. In words: Inhibition of N-terminal flag-tagged Aurora B expressed in Escherichia coli BL21-DE3 by ELISA.
Assay [3] addresses T2, Aurora kinase B. Nature of the assay: Inhibition of Aurora B in human HCT116 cells assessed as complete loss of phospho-histone H3 staining by immunofluorescence assay.

T2 sequence (Q96GD4 whole entry): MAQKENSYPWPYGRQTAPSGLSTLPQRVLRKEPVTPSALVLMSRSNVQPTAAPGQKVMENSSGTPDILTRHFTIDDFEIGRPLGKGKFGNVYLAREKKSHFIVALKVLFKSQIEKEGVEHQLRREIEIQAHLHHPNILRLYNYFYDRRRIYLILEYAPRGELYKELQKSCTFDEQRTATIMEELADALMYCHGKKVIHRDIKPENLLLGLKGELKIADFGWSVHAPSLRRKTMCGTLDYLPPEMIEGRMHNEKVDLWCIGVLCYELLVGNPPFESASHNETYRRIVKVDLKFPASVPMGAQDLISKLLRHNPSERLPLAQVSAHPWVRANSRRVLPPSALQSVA

A word on the IC50: it is the concentration at which inhibition is half-maximal. `O=C(Nc1cccc(F)c1)c1ccc(Nc2nc(Nc3ccc(O)cc3)ncc2F)cc1`: the IC50 against Aurora kinase A stood at 59 nM.
In the case of `O=C(O)c1ccc(Nc2ncc3c(n2)-c2ccc(Cl)cc2C(c2c(F)cccc2F)=NC3)cc1` [MLN-8054], the IC50 in the assay with HT-29 was found to be 150 nM; in the assay on HCT-116, 100 nM.
As for `CCc1cnc(Nc2ccc(O)cc2)nc1Nc1ccc(O)cc1`, the IC50 against Aurora kinase A worked out at 150 nM.
On the same count and under the same terms, for `COc1ccc(NC(=O)c2ccc(Nc3nc(Nc4ccc(O)cc4)ncc3F)cc2)cc1` the value was 14 nM; for `Oc1ccc(Nc2ncc(C(F)(F)F)c(Nc3ccc(O)cc3)n2)cc1`, 14 nM.
As for `Oc1ccc(Nc2cc(Cl)nc(Nc3ccc(O)cc3)n2)cc1`, the IC50 on Aurora kinase A is > 17000 nM.
`NC(=O)c1ccc(Nc2nc(Nc3ccc(O)cc3)ncc2F)cc1` showed an IC50 against Aurora kinase A of 160 nM.
Compound `O=C(Nc1ccc(F)cc1)c1ccc(Nc2nc(Nc3ccc(O)cc3)ncc2F)cc1` returned an IC50 on Aurora kinase A of 25 nM.
With `O=C(Nc1ccc(O)cc1)c1ccc(Nc2nc(Nc3ccc(O)cc3)ncc2F)cc1`, the IC50 on Aurora kinase A was determined as 13 nM.
Consider `Cc1cc(Nc2ccc(O)cc2)nc(Nc2ccc(O)cc2)n1`, for which the IC50 at Aurora kinase A is > 17000 nM.
As for `CN(C)C(=O)c1ccc(Nc2nc(Nc3ccc(O)cc3)ncc2F)cc1`, at Aurora kinase A, it took 640 nM to reach half-maximal inhibition (IC50).
Consider `O=C(Nc1cccc(Cl)c1)c1ccc(Nc2nc(Nc3ccc(O)cc3)ncc2F)cc1`, for which inhibition on Aurora kinase A was half-maximal at 140 nM (IC50).
`Cc1cccc(NC(=O)c2ccc(Nc3nc(Nc4ccc(O)cc4)ncc3F)cc2)c1` showed an IC50 at Aurora kinase A of 50 nM.
Regarding `Cc1nc(Nc2ccc(O)cc2)nc(Nc2ccc(O)cc2)c1C`, the IC50 against Aurora kinase A was > 17000 nM.
Turning to `Fc1ccc(Nc2ncc(F)c(Nc3ccc(F)cc3)n2)cc1`, the IC50 on Aurora kinase A was determined as 200 nM.
The same measure, in the same setting: for `Cc1cnc(Nc2ccc(O)cc2)nc1Nc1ccc(O)cc1` the value was 34 nM; for `O=C(Nc1ccccc1F)c1ccc(Nc2nc(Nc3ccc(O)cc3)ncc2F)cc1`, 9 nM.
On the same count and under the same terms, then `Cc1cccc(Nc2ncc(F)c(Nc3cccc(C)c3)n2)c1`, with 680 nM.
The same measure, in the same setting: for `COc1ccccc1NC(=O)c1ccc(Nc2nc(Nc3ccc(O)cc3)ncc2F)cc1` the value was 78 nM.
The compound `COc1ccccc1Nc1nc(Nc2ccc(O)cc2)ncc1F` yielded an IC50 on Aurora kinase A of 20 nM.
On Aurora kinase A, `Cc1cccc(Nc2nc(Nc3ccc(O)cc3)ncc2F)c1` returned a half-maximal inhibitory concentration (IC50) of 180 nM.
Regarding `O=C(Nc1ccccc1)c1ccc(Nc2nc(Nc3ccc(O)cc3)ncc2F)cc1`, half-maximal inhibition against Aurora kinase A (IC50) was put at 19 nM.
`O=C(Nc1ccc(Nc2nc(Nc3ccc(O)cc3)ncc2F)cc1)c1ccccc1` gave an IC50 at Aurora kinase A of 18 nM.
`O=C(Nc1cccc(O)c1)c1ccc(Nc2nc(Nc3ccc(O)cc3)ncc2F)cc1` had an IC50 at Aurora kinase A of 19 nM.
The compound `N#Cc1cnc(Nc2ccc(O)cc2)nc1Nc1ccc(O)cc1` showed an IC50 on Aurora kinase A of 23 nM.
The same measure, in the same setting: for `COc1cccc(NC(=O)c2ccc(Nc3nc(Nc4ccc(O)cc4)ncc3F)cc2)c1` the value was 36 nM.
At Aurora kinase A, `CC(C)NC(=O)c1ccc(Nc2nc(Nc3ccc(O)cc3)ncc2F)cc1` returned an IC50 of 51 nM.
Turning to `COc1cccc(Nc2nc(Nc3ccc(O)cc3)ncc2F)c1`, half-maximal inhibition against Aurora kinase A (IC50) required 260 nM.
In turn, `COc1ccc(Nc2nc(Nc3ccc(O)cc3)ncc2F)cc1` came in with an IC50 against Aurora kinase A of 78 nM.
Take `O=C(NC1CC1)c1ccc(Nc2nc(Nc3ccc(O)cc3)ncc2F)cc1`: the IC50 was > 30000 nM on Aurora kinase B [1]; 54 nM on Aurora kinase A; 3800 nM on Aurora kinase B [2]; > 25000 nM at Aurora kinase B [3]; 27000 nM with HT-29; 2000 nM in the assay on HCT-116.
Compound `COc1ccc(Nc2ncc(F)c(Nc3ccc(OC)cc3)n2)cc1` yielded an IC50 against Aurora kinase A of 130 nM.
At Aurora kinase A, `CCCc1cnc(Nc2ccc(O)cc2)nc1Nc1ccc(O)cc1` showed an IC50 of 11000 nM.
In the case of `Cc1ccccc1Nc1nc(Nc2ccc(O)cc2)ncc1F`, the IC50 against Aurora kinase A came out at 67 nM.
Same read-out and setting: for `Cc1ccc(Nc2nc(Nc3ccc(O)cc3)ncc2F)cc1` the value was 75 nM; for `O=C(Nc1ccccc1O)c1ccc(Nc2nc(Nc3ccc(O)cc3)ncc2F)cc1`, 28 nM; for `O=C(Nc1ccc(Cl)cc1)c1ccc(Nc2nc(Nc3ccc(O)cc3)ncc2F)cc1`, 64 nM.
For the compound `CCCNC(=O)c1ccc(Nc2nc(Nc3ccc(O)cc3)ncc2F)cc1`, half-maximal inhibition on Aurora kinase A (IC50) required 49 nM.
On the same count and under the same terms, then `Cc1ccc(NC(=O)c2ccc(Nc3nc(Nc4ccc(O)cc4)ncc3F)cc2)cc1`, with 180 nM; and `Oc1ccc(Nc2ccnc(Nc3ccc(O)cc3)n2)cc1`, with 490 nM.
As for `O=C(Nc1ccc(Nc2nc(Nc3ccc(O)cc3)ncc2F)cc1)c1ccccc1Cl`, the IC50 on Aurora kinase B [1] is > 30000 nM; against Aurora kinase B [2] it was 1400 nM; at Aurora kinase B [3], > 12000 nM; in the assay on HT-29, 7200 nM; in the assay with HCT-116, 850 nM.
For `Oc1ccc(Nc2ncc(Cl)c(Nc3ccc(O)cc3)n2)cc1`, the IC50 at Aurora kinase A was found to be 8 nM.
With `O=C(Nc1ccc(Nc2nc(Nc3ccc(O)cc3)ncc2F)cc1)c1ccccc1F`, the IC50 against Aurora kinase A came to 14 nM.
On the same count and under the same terms, then `Oc1ccc(Nc2ncc(F)c(Nc3ccc(O)cc3)n2)cc1`, with 30 nM; and `Cc1ccccc1NC(=O)c1ccc(Nc2nc(Nc3ccc(O)cc3)ncc2F)cc1`, with 20 nM.
